Measured values pooled from the literature.

Cc1sc2c(=O)n(O)c(=O)[nH]c2c1C
Papp (PAMPA; 10 µM, 5 h): 0.5 ×10⁻⁶ cm/s

Oc1ccc(-c2nc(N3CCC(c4ccccn4)C3)c3ccccc3n2)cc1 (stereo not drawn)
Papp (PAMPA; 10 µM, 3 h, pH 7.4): 32.8 ×10⁻⁶ cm/s

Cc1cc(N)nc(C#CCCN(C)C)c1
Papp (PAMPA-BBB; 200 µM, 17 h): 4.7 ×10⁻⁶ cm/s

O=C(NCCN1CCCC1)c1cc(-c2ccc(CN3CCOCC3)cc2)nc2ccc(F)cc12
Papp (PAMPA): 7.3 ×10⁻⁶ cm/s

CN(C)CCn1cnc2c(c(-c3ccccc3)c(-c3ccccc3)n2Cc2ccccc2)c1=N
Papp (PAMPA; 50 µM, 30 min): 1360 ×10⁻⁶ cm/s

NC(=O)C1CCN(c2nc(-c3ccccn3)nc3ccccc23)C1 (stereo not drawn)
Papp (PAMPA; 10 µM, 3 h, pH 7.4): 8 ×10⁻⁶ cm/s

C[C@H](Nc1ccnc(Nc2cccc(-c3cccnc3)c2)n1)C(=O)O
Papp (PAMPA; 50 nM, 30 min): 9.7 ×10⁻⁶ cm/s

Cc1cc(C)c2cc(C(=O)NC3CCCCCCC3)[nH]c2c1
Papp (PAMPA; 16 h): 0.18 ×10⁻⁶ cm/s

c1ccc(C2CCN(c3nc(-c4cnn5c4CCCC5)nc4ccccc34)C2)nc1 (stereo not drawn)
Papp (PAMPA; 10 µM, 3 h, pH 7.4): 36.7 ×10⁻⁶ cm/s

CC(C)Nc1ccnc(Nc2ccccc2-c2ccccc2)n1
Papp (PAMPA; 50 nM, 30 min): 2360 ×10⁻⁶ cm/s

CC(C)c1noc(C2CCN(c3ncnc(Nc4ccc(S(C)(=O)=O)cc4F)c3[N+](=O)[O-])CC2)n1
Papp (PAMPA-BBB; 0.5 µM, 4 h, pH 7.4): 3.02 ×10⁻⁶ cm/s

c1ccc(CN2CCN(c3nc(-c4ccccn4)nc4ccccc34)CC2)cc1
Papp (PAMPA; 10 µM, 3 h, pH 7.4): 32.8 ×10⁻⁶ cm/s

CC(=O)CC(c1ccccc1)c1c(O)c2ccccc2oc1=O (stereo not drawn)
Papp (PAMPA; 10 µM, 24 h, pH 7.4): 1.5 ×10⁻⁶ cm/s

COC(=O)c1cccc(-c2cccc(Nc3nccc(NC4CCCCC4)n3)c2)c1
Papp (PAMPA; 50 nM, 30 min): 76.9 ×10⁻⁶ cm/s

O=c1[nH]c2sccc2c(=O)n1O
Papp (PAMPA; 10 µM, 5 h): 0.08 ×10⁻⁶ cm/s

CC(C)Nc1ccnc(Nc2cccc(-c3cc[nH]n3)c2)n1
Papp (PAMPA; 50 nM, 30 min): 1740 ×10⁻⁶ cm/s

O=C(O)c1ccc2c(c1)nc(NCc1ccccc1)c1ncncc12
Papp (PAMPA; 5 h, pH 7.4): 2.79 ×10⁻⁶ cm/s

CCn1cc2c(N3CCC(c4ccccn4)C3)nc(-c3ccccn3)nc2n1 (stereo not drawn)
Papp (PAMPA; 10 µM, 3 h, pH 7.4): 9.3 ×10⁻⁶ cm/s

N=c1c2c(-c3ccccc3)cn(Cc3ccccc3)c2ncn1C1CCOCC1
Papp (PAMPA; 50 µM, 30 min): 1730 ×10⁻⁶ cm/s

O=c1[nH]c2cc(-c3ccc(Cl)cc3)sc2c(=O)n1O
Papp (PAMPA; 10 µM, 5 h): 1 ×10⁻⁶ cm/s

N#CC1CCCN(c2nc(-c3ccccn3)nc3ccccc23)C1 (stereo not drawn)
Papp (PAMPA; 10 µM, 3 h, pH 7.4): 22.4 ×10⁻⁶ cm/s

N=c1c2c(-c3ccccc3)c(-c3ccccc3)n(Cc3ccccc3)c2ncn1[C@H]1CC[C@H](O)CC1
Papp (PAMPA; 50 µM, 30 min): > 1000 ×10⁻⁶ cm/s

CCn1ncc2c(N3CCC(c4ccccn4)C3)nc(-c3ccccn3)nc21 (stereo not drawn)
Papp (PAMPA; 10 µM, 3 h, pH 7.4): 30.2 ×10⁻⁶ cm/s

C[C@@H](NC(=O)[C@@H](CC(=O)N1CCC(N2CCCCC2)CC1)N1C(=O)[C@@H](N2C(=O)OC[C@@H]2c2ccccc2)[C@H]1/C=C/c1cccc(F)c1)c1ccccc1
Papp (PAMPA-BBB; 25 µg/mL, 18 h, pH 7.4): > 4 ×10⁻⁶ cm/s

CC[C@@H](C)[C@@H]1NC(=O)[C@@H](Cc2ccccc2)OC(=O)CN(C)C(=O)[C@H]([C@H](C)CC)NC(=O)[C@@H](Cc2ccccc2)OC(=O)CN(C)C1=O
Papp (PAMPA): 28 ×10⁻⁶ cm/s

CC[C@H](C)Nc1ccnc(Nc2cccc(-c3cccnc3)c2)n1
Papp (PAMPA; 50 nM, 30 min): 2000 ×10⁻⁶ cm/s

c1ccc(-c2nc(N3CCC(c4ccccn4)C3)c3ccccc3n2)nc1 (stereo not drawn)
Papp (PAMPA; 10 µM, 3 h, pH 7.4): 22.6 ×10⁻⁶ cm/s
